High-throughput results as filed in PubChem.
Mdm2 MdmX PPI = human Mdm2/MdmX binding inhibition. O15151+Q00987. SaOS-2 split-luciferase Mdm2/MdmX complementation, luminescence. inhibition, % at 8 µM. actives 3% (n = 330,000). AID 485346;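 active = inhibition of at least 50% at 8 µM in the primary screen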
Beta cell apopt = blocks beta cell apoptosis; INS-1E cytokine-induced death, ATP luminescence, 48 h; percent of positive-control rescue, neutral wells zero; protection from apoptosis, % (test concentration not listed); actives 0.8% (n = 300,000); AID 435005;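 active = Every replicate reaches about 75%, or at least half do and their mean reaches it too, limit read from the data; inconclusive = At least half of replicates reach the limit but their mean does not; inactive = Under half of replicates reach the limit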;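 also: higher means more ATP so stronger rescue from cytokine killing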
CSC inhib = cancer stem cell inhibition; cancer stem cell-like cells viability, luminescence; AID 2717; actives 1.1% (n = 300,000); inhibition, % at 7.5 µM; in the data active = inhibition above about 75%; inconclusive = no clear call, values can overlap the other calls; tested in HMLE shEcad cells
XBP1 UPR activ = activators of adaptive arm of unfolded protein response (XBP1); actives 0.33% (n = 330,000); activation, % at 20 µM; CHO-XBP1 luciferase reporter, IRE1-XBP1 UPR activation, luminescence; percent of tunicamycin response, DMSO as zero; AID 463104;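 active = versus positive control, 20 µM dose yields 30% or more activation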
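Material: CHO cell line with stable XBP1 luciferase reporter; buffer or medium: F12 medium containing 10% fetal bovine serum; compound: single point, 20 µM final compound, 1% DMSO; incubation: 6 h treatment, 37 °C; measured by: glow luminescence from Steady-Glo reagent; evaluation: activation, % of tunicamycin; control set: tunicamycin high, DMSO low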
SKKanGAS inh = blocks kanamycin growth of S. pyogenes SKKanGAS strain. inhibition, % at 7.5 µM. BacTiter-Glo, 6 h. actives 1.3% (n = 300,000). AID 1662;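 active = mean replicate score, as percent of positive control median, at least 50; inconclusive = mean below 50 but one replicate at or above 50; inactive = mean and every replicate below 50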;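 also: strain carries kanamycin resistance gene driven by streptokinase promoter and grows in 40 µg/ml kanamycin; loss of luminescence reflects streptokinase promoter inhibition or plain growth inhibition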
UPR CHOP act = apoptotic UPR (CHOP) activation; CHO-CHOP luciferase reporter, luminescence; percent of tunicamycin response over DMSO baseline; activation, % at 10 µM; actives 0.34% (n = 330,000); AID 449763;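 active = at 10 µM dose, activation of 40% or more, normalized to positive control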
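System: CHO-CHOP luciferase reporter cell line; amount: 500 cells/well; buffer or medium: F12 medium containing 10% fetal bovine serum; incubation: 6 h compound exposure at 37 °C after overnight seeding; measured by: luciferase luminescence after 10 min with Steady-Glo reagent; evaluation: % reporter activation, DMSO baseline versus tunicamycin full activation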
Mdm2 MdmX conf = human Mdm2/MdmX binding inhibition, confirmed | shares compounds with Mdm2 MdmX PPI | luminescent assay | inhibition, % at 8 µM | actives 55% (n = 10,000); in the data active = inhibition above about 40%
FLuc counter = inhibits full-length luciferase, flagging false Mdm2/MdmX hits. shares compounds with Mdm2 MdmX PPI. SaOS-2 full-length luciferase counterscreen, luminescence. inhibition, % at 8 µM. actives 77% (n = 6,200). AID 504607;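 active = mean inhibition at 8 µM reaching about 37%, which flags the compound as non-specific, limit read from the data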;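 also: p53-null SaOS-2 cells with luciferase driven by a doxycycline-inducible promoter; compound on cells about two nights before reading with doxycycline added after day one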
A number is an active result; - = inactive; ? = inconclusive; . = not tested or not shown. Only some compounds are listed: those with a hit (about 4.8% of all), similar ones and a draw of the others.

SMILES	Mdm2 MdmX PPI	Beta cell apopt	CSC inhib	XBP1 UPR activ	SKKanGAS inh	UPR CHOP act	Mdm2 MdmX conf	FLuc counter
C/C(=N\NC(=O)c1c(Cl)c(C)nn1C)c1ccc(NC(=O)C2CCC2)cc1	56.0	-	-	-	-	-	75.1	66.9
CCOc1cccc(/C=C/c2ccc3cccc(O)c3n2)c1O	67	-	-	-	107	-	-	.
O=C(Nc1ccc(Br)cc1)c1ccc2c(c1)OCO2	-	-	-	-	-	-	.	.
CC(=O)NC(c1cccc([N+](=O)[O-])c1)c1c(OC(C)=O)ccc2ccccc12 (stereo unspecified)	-	-	.	-	-	-	.	.
Cc1ccc2oc(=O)c3cc(C(=O)NCCCN4CC(C)CC(C)C4)sc3c2c1 (stereo unspecified)	50.4	-	-	-	-	-	-	.
O=C1c2ccccc2NC(c2ccc(Br)s2)N1O (stereo unspecified)	53.8	-	-	-	?	-	62.0	43.9
CC1(C)Cc2c(cnn2-c2cccc(F)c2)C(NC(=O)Cn2cccn2)C1 (stereo unspecified)	-	-	-	-	-	-	.	.
COC(=O)C1=C(C)N(Cc2ccccc2)C(=NCc2ccc3c(c2)OCO3)N[C@H]1c1ccccc1	56.4	-	-	-	.	-	-	.
Cc1cc(C(=O)COC(=O)c2cccnc2Cl)c(C)n1CC1CCCO1 (stereo unspecified)	79	-	-	-	-	-	82	97
O=C(C1=C[C@@H](c2ccccc2)C[C@@H](OCc2ccc(CO)cc2)O1)N1CCN(Cc2ccc3c(c2)OCO3)CC1	52	-	-	-	-	-	48	69
CSc1ccccc1OCc1cc(C(=O)NCCC2=CCCCC2)no1	51.9	-	-	-	-	-	-	.
CN(C)c1ccc(/C=C2\SC(=O)N(CC(O)Cn3c4ccccc4c4ccccc43)C2=O)cc1 (stereo unspecified)	-	-	-	-	-	-	.	.
CC(=O)c1c(C)[nH]c(C(=O)OCC(=O)NCc2cccs2)c1C	-	-	.	-	.	-	.	.
COc1ccc(S(=O)(=O)N2c3cc(C)ccc3OCC2C(C)(C)C)cc1 (stereo unspecified)	55.9	-	-	-	-	-	61.2	63.2
Cc1c(Cl)cccc1NC(=O)Cn1nc(C)n2cccc2c1=O	-	.	-	-	-	-	.	.
Cc1ccc(C(=O)NN2C(=O)/C(=C/c3cn(C)c4ccccc34)SC2=S)cc1	.	-	-	.	.	.	.	.
Cc1nn(Cc2ccc(Cl)cc2Cl)c(Cl)c1/C=N/NC(=O)CNc1cccc(C(F)(F)F)c1	83.9	-	-	-	-	-	-	.
COc1cc(-c2noc(C)c2-c2ccc(N(C)C)nc2)cc(OC)c1OC	86.3	-	-	-	-	-	79.3	88.0
O=C(N/N=C/c1ccccc1OC(=O)c1ccc2c(c1)OCO2)c1cccc(F)c1	-	-	-	-	-	-	.	.
CC1(C)CC(=O)C2=C(C1)N=C1c3ccccc3C(=O)C1C2c1ccc(Cl)cc1 (stereo unspecified)	56	-	-	-	50	-	-	.
Oc1ccc(Nc2nc3ccccc3nc2Nc2ccc(O)cc2)cc1	100.4	.	77.9	-	-	-	-	.
O=C(CSC1=NS(=O)(=O)c2ccccc2N1)Nc1cccc(F)c1	-	-	-	-	.	-	.	.
Fc1cnc(N/N=C/c2ccc(-c3ccc(Br)cc3)o2)nc1N1CCOCC1	59.5	-	-	-	-	-	-	.
CN/C=C1\C(=O)C(C)(C)Oc2ccc3ccc(=O)oc3c21	-	-	-	-	-	-	.	.
Cc1ccc(NC(=S)NC(=O)c2ccc(Br)o2)c(C)c1	-	-	-	-	-	-	.	.
SMILES	Mdm2 MdmX PPI	Beta cell apopt	CSC inhib	XBP1 UPR activ	SKKanGAS inh	UPR CHOP act	Mdm2 MdmX conf	FLuc counter
CCN(C[C@H]1N[C@@](CC)(C(=O)OC)[C@H]2C(=O)N(Cc3ccccc3)C(=O)[C@@H]12)C(C)=O	-	.	.	-	.	-	.	.
COc1ccc(COc2cc(-c3cccc(OC)c3)nc3ccc(N)cc23)cc1	59.5	-	-	-	-	-	51.4	119.9
Cc1c(O)ccc2c(-c3ccccc3)cc(=O)oc12	-	-	-	-	-	-	.	.
COc1cc(C2CC(=O)c3cnc(N4CCN(Cc5ccccc5)CC4)nc3C2)cc(OC)c1OC (stereo unspecified)	52.3	-	-	-	-	-	67.7	51.5
CCN(CC)C1CCN(C(=O)c2ccc(OC3CCN(CCc4ccccc4)CC3)cc2)C1 (stereo unspecified)	55.5	-	-	-	-	-	43.6	73.5
CSc1cccc(NC(=O)c2cc(S(=O)(=O)N3CCc4ccccc43)cn2C)c1	-	-	-	-	-	-	.	.
O=C1NN(c2ccccc2)C(=O)/C1=C/c1ccc(-c2ccc(Cl)c(C(=O)O)c2)o1	.	.	.	.	-	.	.	.
Cn1nnnc1Sc1ncnc2scc(-c3ccccc3C(F)(F)F)c12	-	-	-	-	.	-	.	.
COC(=O)CCC(C)N1CCC(Oc2ccc(C(=O)N3CCCC3)cc2)CC1 (stereo unspecified)	-	-	-	-	-	-	.	.
COc1ccc([C@@H]2[C@@H]3C(=O)N(C(C)(C)C)C(=O)[C@@H]3[C@]3(Cc4ccccc4)C(=O)N(c4ccc(C(F)(F)F)cc4)C(=O)N23)cc1	84.6	-	-	-	-	-	90.3	-
CCOC(=O)c1[nH]c(C)c(C(=O)OCC(=O)N(Cc2ccccc2)C(C)C)c1C	-	-	-	-	.	-	.	.
Fc1ccc2[nH]c3c(N4CCc5ccccc5C4)ncnc3c2c1	57	127	?	-	-	-	-	.
Cc1cc(C)cc(Nc2cc(=O)n(C3CCCCC3)c(=O)[nH]2)c1	51	-	-	-	-	-	-	.
Cc1cc(C(=O)N/N=C/c2ccc([N+](=O)[O-])o2)c(C)o1	-	-	-	-	-	-	.	.
CCCCCCCn1c(=O)c(C(=O)OC)c(N)c2ccccc21	-	.	-	-	-	-	.	.
CCc1cccc(NC(=O)CSc2nnc(Cc3ccc(OC)cc3)c(=O)[nH]2)c1	-	.	-	-	-	-	.	.
